Reference: ChEMBL document CHEMBL1144183, “Synthesis and biological affinity of new imidazo- and indol-arylpiperazine derivatives: further validation of a pharmacophore model for alpha(1)-adrenoceptor antagonists” (Bioorg Med Chem Lett, 2008)

Legend:
[1] = Displacement of [3H]rauwolscine from alpha2 adrenoceptor in rat cortex membrane; type: cell membranes
Outline: (§1)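 Competitive radioligand binding on rat cerebral cortex membranes. IC50 was converted to Ki by Cheng–Prusoff, Ki = IC50/(1+[L]/Kd). Ki is the mean of three separate experiments, each run in triplicate.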

[2] = molecular target: T1, 5-hydroxytryptamine receptor 1A (Rattus norvegicus, UniProt P19327); experiment: Displacement of [3H]8-OH-DPAT from 5HT1A receptor in rat cortex membrane; type: cell membranes; outline: as §1
T1 sequence (P19327 whole entry): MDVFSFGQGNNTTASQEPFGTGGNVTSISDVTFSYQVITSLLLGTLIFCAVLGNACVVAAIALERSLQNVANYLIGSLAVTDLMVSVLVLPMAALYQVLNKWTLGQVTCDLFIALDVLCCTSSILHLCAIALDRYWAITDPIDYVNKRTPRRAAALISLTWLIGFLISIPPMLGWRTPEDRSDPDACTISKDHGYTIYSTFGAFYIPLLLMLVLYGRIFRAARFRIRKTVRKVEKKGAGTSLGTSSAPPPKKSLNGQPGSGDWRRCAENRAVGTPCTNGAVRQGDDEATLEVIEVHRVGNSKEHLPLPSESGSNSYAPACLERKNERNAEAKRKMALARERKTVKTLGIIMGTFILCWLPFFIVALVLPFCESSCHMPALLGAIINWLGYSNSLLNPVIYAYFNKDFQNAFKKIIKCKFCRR

Rattus norvegicus [3] = species: Rattus norvegicus; experiment: Ratio of Ki for alpha2 adrenoceptor in rat cortex membrane to Ki for alpha1 adrenoceptor in rat cortex membrane; type: cell membranes
Rattus norvegicus [4] = species: Rattus norvegicus; experiment: Ratio of Ki for 5HT1A receptor in rat cortex membrane to Ki for alpha1 adrenoceptor in rat cortex membrane; type: cell membranes
[5] = molecular target: T2, Sodium-dependent serotonin transporter (Homo sapiens, UniProt P31645); type: cell membranes
Target sequence in this assay (P31645 whole entry): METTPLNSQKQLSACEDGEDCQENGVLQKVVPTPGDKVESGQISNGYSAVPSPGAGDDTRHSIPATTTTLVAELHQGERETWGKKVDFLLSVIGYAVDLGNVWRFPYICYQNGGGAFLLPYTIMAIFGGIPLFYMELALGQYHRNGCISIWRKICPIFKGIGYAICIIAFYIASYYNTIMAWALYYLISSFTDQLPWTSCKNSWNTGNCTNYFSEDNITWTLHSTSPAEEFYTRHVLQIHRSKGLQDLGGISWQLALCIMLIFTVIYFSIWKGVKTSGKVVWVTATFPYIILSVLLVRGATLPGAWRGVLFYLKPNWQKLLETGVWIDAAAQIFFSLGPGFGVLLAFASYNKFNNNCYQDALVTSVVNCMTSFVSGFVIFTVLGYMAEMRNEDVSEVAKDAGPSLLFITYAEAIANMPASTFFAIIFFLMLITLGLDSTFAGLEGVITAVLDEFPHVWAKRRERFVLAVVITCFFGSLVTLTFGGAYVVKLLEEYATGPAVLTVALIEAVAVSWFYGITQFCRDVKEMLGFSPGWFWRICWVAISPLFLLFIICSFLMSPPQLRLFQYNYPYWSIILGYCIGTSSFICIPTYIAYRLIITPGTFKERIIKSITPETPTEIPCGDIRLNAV

[6] = Displacement of [3H]prazosin from alpha1 adrenoceptor in rat cortex membrane; type: cell membranes; outline: as §1
[7] = molecular target: 5-hydroxytryptamine receptor 2A (Homo sapiens, UniProt P28223); experiment: Displacement of [3H]ketanserine from 5HT2A receptor
Sequence of 5-hydroxytryptamine receptor 2A (P28223 whole entry): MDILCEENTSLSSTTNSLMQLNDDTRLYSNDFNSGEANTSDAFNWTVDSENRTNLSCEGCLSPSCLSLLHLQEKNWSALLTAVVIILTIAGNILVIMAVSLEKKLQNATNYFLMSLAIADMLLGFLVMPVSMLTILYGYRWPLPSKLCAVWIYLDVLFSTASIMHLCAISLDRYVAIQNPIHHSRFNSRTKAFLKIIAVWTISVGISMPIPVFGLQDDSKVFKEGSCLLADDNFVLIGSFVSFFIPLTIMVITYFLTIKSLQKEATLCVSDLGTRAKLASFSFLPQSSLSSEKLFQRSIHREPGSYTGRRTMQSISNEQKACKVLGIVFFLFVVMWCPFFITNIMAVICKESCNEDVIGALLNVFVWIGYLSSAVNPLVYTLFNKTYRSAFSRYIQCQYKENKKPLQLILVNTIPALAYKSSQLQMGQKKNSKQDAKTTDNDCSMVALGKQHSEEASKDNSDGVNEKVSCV

[8] = molecular target: T2, Sodium-dependent serotonin transporter; experiment: Displacement of [3H]paroxetine from SERT in human platelet membrane at 10 uM; type: cell membranes
Outline: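 Compounds were tested at 10 µM, with percent displacement recorded. Where obtainable, Ki was derived from IC50 by Cheng–Prusoff. Assays were run in triplicate.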
Target sequence in this assay (P31645 whole entry, looked up): as the sequence (P31645 whole entry) above

Structure (SMILES) | Ki [1] | Ki [2] | Ratio Ki (Rattus norvegicus [3]) | Ratio Ki (Rattus norvegicus [4]) | Ki [5] | Ki [6] | Ki [7] | Activity [8]
O=c1ccc(-n2ccc3ccccc32)nn1CCCCN1CCN(c2ccc3c(c2)OCCO3)CC1 | 476 nM | 627 nM | 34 | 44.8 | 177 nM | 14 nM |  | 
CC(C)Oc1ccccc1N1CCN(CCNC(=O)Cn2nc(-n3ccnc3)ccc2=O)CC1 | 1960 nM | 1910 nM | 8.89 | 8.7 | > 10000 nM | 220 nM |  | 
O=c1ccc(-n2ccnc2)nn1CCCCN1CCN(c2ncccn2)CC1 | 1550 nM | 890 nM | 2.2 | 1.25 | > 10000 nM | 710 nM |  | 5%
COC(=O)[C@H]1[C@H]2C[C@H]3c4[nH]c5ccccc5c4CCN3C[C@H]2CC[C@@H]1O [RAUWOLSCINE] | 4 nM |  |  |  |  |  |  | 
CC(C)Oc1ccccc1N1CCN(C(=O)CCCn2nc(-n3ccnc3)ccc2=O)CC1 | 1340 nM | 1560 nM | 1.49 | 1.73 | > 10000 nM | 897 nM |  | 2%
CC(C)Oc1ccccc1N1CCN(CCCCn2nc(-n3ccc4ccccc43)ccc2=O)CC1 | 20.1 nM | 22.8 nM | 12 | 13.6 | 1040 nM | 1.7 nM |  | 
COc1ccccc1N1CCN(CCNC(=O)Cn2nc(-n3ccnc3)ccc2=O)CC1 | 2970 nM | 2070 nM | 4.3 | 3 | 3460 nM | 688 nM |  | 
O=c1ccc(-n2ccnc2)nn1CCCCN1CCN(c2ccc3c(c2)OCCO3)CC1 | 996 nM | 937 nM | 3.9 | 3.73 | > 10000 nM | 251 nM |  | 26%
O=c1ccc(-n2ccnc2)nn1CCCCN1CCN(c2cccc(C(F)(F)F)c2)CC1 | 656 nM | 13 nM | 5.6 |  | 230 nM | 118 nM | 166 nM | 
CCOc1ccccc1N1CCN(CCCCn2nc(-n3ccc4ccccc43)ccc2=O)CC1 | 70.1 nM | 27.7 nM | 62.6 | 24.7 | 639 nM | 1.1 nM |  | 

Next, values leading:

Ki [1] | Ki [2] | Ratio Ki (Rattus norvegicus [3]) | Ratio Ki (Rattus norvegicus [4]) | Ki [5] | Ki [6] | Ki [7] | Activity [8] | Structure (SMILES)
 |  |  |  |  | 0.24 nM |  |  | COc1cc2nc(N3CCN(C(=O)c4ccco4)CC3)nc(N)c2cc1OC [PRAZOSIN]
462 nM | 62 nM | 7.7 | 1.03 | 109 nM | 60 nM | 83 nM |  | O=c1ccc(-n2ccc3ccccc32)nn1CCCCN1CCN(c2cccc(C(F)(F)F)c2)CC1
1760 nM | 2250 nM | 3.57 | 4.57 | > 10000 nM | 492 nM |  | 11% | CCOc1ccccc1N1CCN(C(=O)CCCn2nc(-n3ccnc3)ccc2=O)CC1
725 nM | 210 nM | 38.1 | 11.1 | > 10000 nM | 19 nM |  | 25% | O=c1ccc(-n2ccc3ccccc32)nn1CCCCN1CCN(c2ncccn2)CC1
44 nM | 6.8 nM | 110 | 17 | > 10000 nM | 0.4 nM |  | 10% | CC(C)Oc1ccccc1N1CCN(CCCCn2nc(-n3ccnc3)ccc2=O)CC1
3140 nM | 1150 nM | 13.4 | 4.9 | 5980 nM | 234 nM |  |  | CCOc1ccccc1N1CCN(CCNC(=O)Cn2nc(-n3ccnc3)ccc2=O)CC1
147 nM | 14 nM | 163 | 15.5 | > 10000 nM | 0.8 nM |  | 15% | CCOc1ccccc1N1CCN(CCCCn2nc(-n3ccnc3)ccc2=O)CC1
1900 nM | 318 nM | 0.86 | 0.14 | > 10000 nM | 2190 nM |  | 3% | COc1ccccc1N1CCN(C(=O)CCCn2nc(-n3ccnc3)ccc2=O)CC1
